Reference: ChEMBL document CHEMBL2034829, “Truncated phosphonated C-1'-branched N,O-nucleosides: a new class of antiviral agents” (Bioorg Med Chem, 2012)
Active and inactive are the calls of the source. The calls are words filed in the database; no cut-off is given here.

What was measured:
[1] = Cytotoxicity against human MOLT3 cells by MTS assay; type: cell-based; details: MOLT-3 cells
Procedure, shortened: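 MOLT-3 cells (1 × 10^4) seeded with or without compounds at 1000 to 1 µM. Metabolic activity read colorimetrically as MTS formazan formation. CC50 is the concentration giving 50% inhibition of metabolic activity.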

[2] = test system: Human T-cell leukemia virus type I; experiment: Antiviral activity against HTLV1 infected in PBMC assessed as decrease in viral core protein p19 production; type: functional, organism-based
Procedure, shortened: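 PBMC co-cultivated with a chronically HTLV-1-infected cell line, with test compounds present; infection measured as production of viral core protein p19.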

[3] = test system: Human immunodeficiency virus 1; experiment: Antiviral activity against HIV1 infected in CEM cells after 72 hrs by GFP reporter gene assay; type: functional, organism-based; details: for IC50: Human immunodeficiency virus 1, CCRF-CEM; for Activity: CCRF-CEM
Procedure, shortened: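 CEM T cells carrying an HIV-1 LTR-driven GFP plasmid; 5 × 10^5 cells infected 2 h in 100 µl with supernatant of chronically HIV-infected H9 cells (20 ng/mL p24 equivalent) with compounds at 1000, 100, 10, 1 µM; medium then added, 72 h culture; inhibition scored by GFP expression; IC50 = concentration inhibiting 50% infection; zidovudine internal positive control.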

[4] = test system: Human immunodeficiency virus 1; experiment: Ratio of AZT IC50 to compound IC50 for HIV1; type: functional
[5] = Selectivity index, ratio of CC50 for human MOLT3 cells to IC50 for HIV1; type: functional, MOLT-3
Procedure, shortened: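 SI = CC50/IC50. CC50 from MTS formazan colorimetric assay: 1 × 10^4 MOLT-3 cells with or without compounds at 1000 to 1 µM, concentration reducing metabolic activity 50%. IC50 from CEM-GFP HIV-1 infection (2 h exposure with compounds at 1000–1 µM, 72 h culture, GFP read-out).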

[6] = Ratio of compound CC50 to AZT CC50 for human MOLT3 cells; type: cell-based; details: MOLT-3 cells

In the case of `CCOC(=O)[C@@]1(n2cc(C)c(=O)[nH]c2=O)C[C@H](P(=O)(OCC)OCC)N(C)O1` (racemic), the CC50 [1] is reported as > 1000 µM, the Activity [2] is reported as “inactive” and the IC50 [3] is reported as > 1000 µM.

With `CCOC(=O)[C@@]1(n2cc(F)c(=O)[nH]c2=O)C[C@H](P(=O)(OCC)OCC)N(C)O1` (racemic) the CC50 [1] was > 1000 µM, the “Ratio IC50” value [4] was 28 and the Activity [2] was “inactive”. For the same compound, the “Ratio CC50/IC50” value [5] was 4.5, the IC50 [3] was 220 µM and the selectivity ratio [6] was 83.

In the case of `CCOC(=O)[C@@]1(n2ccc(=O)[nH]c2=O)C[C@H](P(=O)(OCC)OCC)N(C)O1` (racemic), the CC50 [1] is reported as > 1000 µM, the “Ratio IC50” value [4] is reported as 28 and the Activity [2] is reported as “inactive”. The “Ratio CC50/IC50” value [5] was 7.57, the IC50 [3] was 132 µM and the selectivity ratio [6] was 83.

For `CCOC(=O)[C@@]1(n2ccc(NC(C)=O)nc2=O)C[C@H](P(=O)(OCC)OCC)N(C)O1` (racemic), the CC50 [1] was > 1000 µM, the Activity [2] was “inactive” and the IC50 [3] was > 1000 µM.

In the case of `CCOC(=O)[C@@]1(n2ccc(N)nc2=O)C[C@H](P(=O)(OCC)OCC)N(C)O1` (racemic), the CC50 [1] is reported as > 1000 µM, the Activity [2] is reported as “inactive” and the “Ratio CC50/IC50” value [5] is reported as 7.02. For the same compound, the IC50 [3] was 180 µM.

With `CCOC(=O)[C@]1(n2cc(C)c(=O)[nH]c2=O)C[C@H](P(=O)(OCC)OCC)N(C)O1` (racemic) the Activity [2] was “inactive” and the Activity [3] was “inactive”.

In the case of `CCOC(=O)[C@]1(n2cc(F)c(=O)[nH]c2=O)C[C@H](P(=O)(OCC)OCC)N(C)O1` (racemic), the Activity [2] is reported as “inactive” and the Activity [3] is reported as “inactive”.

For `CCOC(=O)[C@]1(n2ccc(NC(C)=O)nc2=O)C[C@H](P(=O)(OCC)OCC)N(C)O1` (racemic), the Activity [2] was “inactive” and the Activity [3] was “inactive”.

With `CCOC(=O)[C@]1(n2ccc(=O)[nH]c2=O)C[C@H](P(=O)(OCC)OCC)N(C)O1` (relative stereo) the Activity [2] was “inactive” and the Activity [3] was “inactive”.

In the case of `Cc1cn([C@H]2C[C@H](N=[N+]=[N-])[C@@H](CO)O2)c(=O)[nH]c1=O` [ZIDOVUDINE], the CC50 [1] is reported as 12.1 µM, the “Ratio CC50/IC50” value [5] is reported as 1.57 and the IC50 [3] is reported as 7.7 µM.
